Assay results from ChEMBL document CHEMBL4007441, “Novel Design of Heptad Amphiphiles To Enhance Cell Selectivity, Salt Resistance, Antibiofilm Properties and Their Membrane-Disruptive Mechanism” (J Med Chem, 2017).
Values after ≈ are worked out from the molar mass of the structure shown.

Assays:
[1] = tested on: Staphylococcus aureus; assay: Antibacterial activity against Staphylococcus aureus ATCC 29213 after 18 hrs by broth microdilution method; format: functional
In short: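 Broth microdilution. Exponential-phase bacteria grown in MHB at 37 °C, diluted to about 1 × 10^6 CFU/mL in MHB and mixed 1:1 with two-fold dilutions of peptide. MIC is the lowest concentration with no visible turbidity after 18 h at 37 °C. Controls were uninoculated broth and peptide-free culture. At least three repeats, duplicates each.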

[2] = tested on: Pseudomonas aeruginosa; assay: Antibacterial activity against Pseudomonas aeruginosa ATCC 27853 after 18 hrs by broth microdilution method; format: functional
In short: (§1)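 Broth microdilution in Mueller-Hinton broth. Exponential-phase bacteria (37 °C, 220 rpm shaking) were diluted to about 1 × 10^6 CFU/mL and mixed 1:1 with two-fold serial peptide dilutions. MIC is the lowest concentration with no visible turbidity after 18 h at 37 °C. Controls were uninoculated MHB and untreated culture. Run at least three times, two replicates each.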

[3] = tested on: Pseudomonas aeruginosa; assay: Antibacterial activity against Pseudomonas aeruginosa CICC 10419 after 18 hrs by broth microdilution method; format: functional; in short: as §1
[4] = tested on: Pseudomonas aeruginosa; assay: Antibacterial activity against Pseudomonas aeruginosa CICC 21625 after 18 hrs by broth microdilution method; format: functional; in short: as §1
[5] = tested on: Pseudomonas aeruginosa; assay: Antibacterial activity against Pseudomonas aeruginosa CICC 21630 after 18 hrs by broth microdilution method; format: functional; in short: as §1
[6] = tested on: Pseudomonas aeruginosa; assay: Antibacterial activity against ciprofloxacin-resistant Pseudomonas aeruginosa 11411 after 18 hrs by broth microdilution method; format: functional
In short: (§2)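 Broth microdilution in Mueller-Hinton broth. Exponential-phase bacteria (37 °C, 220 rpm shaking) were diluted to about 1 × 10^6 CFU/mL and mixed 1:1 with two-fold serial peptide dilutions. Controls were uninoculated MHB and untreated culture. Run at least three times, two replicates each.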

[7] = tested on: Pseudomonas aeruginosa; assay: Antibacterial activity against gentamicin-resistant Pseudomonas aeruginosa 11421 after 18 hrs by broth microdilution method; format: functional; conditions: Pseudomonas aeruginosa, 11421, 18 h; in short: as §2
[8] = tested on: Pseudomonas aeruginosa; assay: Antibacterial activity against ceftazidime-resistant Pseudomonas aeruginosa 11431 after 18 hrs by broth microdilution method; format: functional; in short: as §1
[9] = tested on: Pseudomonas aeruginosa; assay: Antibacterial activity against Pseudomonas aeruginosa 21328 clinical isolate after 18 hrs by broth microdilution method; format: functional; conditions: Pseudomonas aeruginosa, 21328, 18 h
[10] = tested on: Pseudomonas aeruginosa; assay: Antibacterial activity against Pseudomonas aeruginosa 25349 clinical isolate after 18 hrs by broth microdilution method; format: functional
[11] = tested on: Pseudomonas aeruginosa; assay: Antibacterial activity against Pseudomonas aeruginosa 26305 clinical isolate after 18 hrs by broth microdilution method; format: functional
[12] = tested on: RAW264.7; assay: Cytotoxicity in mouse RAW264.7 cells after 24 hrs by MTT assay; format: cell-based; conditions: raw264.7, 24 h
[13] = tested on: Escherichia coli; assay: microbe, parasite or virus in culture; conditions: ATCC 25922, 18 h
[14] = tested on: Pseudomonas aeruginosa; assay: Drug uptake in Pseudomonas aeruginosa ATCC 27853 treated with FITC-labeled compound at MIC after 30 mins by confocal fluorescence microscopy; format: ADME; conditions: 0.5 h
In short: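 Cells were pelleted at 5,000 g for 5 min, washed three times in PBS, smeared and imaged by confocal microscopy with 488 nm excitation.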

[15] = tested on: Lipopolysaccharide (LPS); assay: Binding affinity to Pseudomonas aeruginosa ATCC 27853 LPS by SPR spectroscopic analysis
In short: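 Biacore SPR. Peptides were amine-coupled to CM5 chips at 20 µg/mL in 10 mM acetate pH 6.0, giving about 1300 RU. LPS at 3.125–12.5 µg/mL in 20 mM Tris/100 mM NaCl pH 7.4 was flowed at 10 µL/min. Surfaces were regenerated with 50 mM NaOH plus 0.05% SDS. Three independent runs.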

[16] = tested on: Pseudomonas aeruginosa; assay: Antibacterial activity against Pseudomonas aeruginosa ATCC 27853 assessed as induction of outer membrane permeabilization by measuring NPN uptake by spectrofluorophotometric analysis; format: functional
In short: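 Exponential-phase cells were washed in HEPES pH 7.4 with 5 mM glucose and diluted to about 10^5 CFU/mL. NPN was added at 10 µM final, then peptide at varying concentrations. Fluorescence (ex 350/em 420 nm) was followed to plateau. Values are % NPN uptake relative to polymyxin B at 10 mg/L (100%). Three experiments, duplicates.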

[17] = tested on: Pseudomonas aeruginosa; assay: Antibacterial activity against Pseudomonas aeruginosa ATCC 27853 assessed as induction of cytoplasmic membrane depolarization after 90 min incubation under dark condition by diSC3-5 dye-based fluorescence analysis; format: functional
In short: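 Exponential-phase cells were washed three times in 5 mM HEPES (pH 7.4). diSC3-5 (0.4 µM final) and KCl (0.1 M final) were added, then the cells were incubated 90 min at 37 °C in the dark. Peptide at a range of concentrations was added and fluorescence followed at ex 622/em 670 nm. Three independent experiments, duplicates each.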

[18] = tested on: Pseudomonas aeruginosa; assay: Antibacterial activity against Pseudomonas aeruginosa ATCC 27853 assessed as induction of membrane integrity disruption at MIC after 15 mins by PI-staining based flow cytometry (reference value: 4.7%)
[19] = Pseudomonas aeruginosa, 11411, 18 h
[20] = Pseudomonas aeruginosa, 11431, 18 h
[21] = Pseudomonas aeruginosa, 25349, 18 h
[22] = Pseudomonas aeruginosa, 26305, 18 h

Compound	MIC ([1]; ATCC 29213, 18 h)	MIC ([2]; ATCC 27853, 18 h)	MIC ([3]; CICC 10419, 18 h)	MIC ([4]; CICC 21625, 18 h)	MIC ([5]; CICC 21630, 18 h)	MIC [6, 19]	MIC [7]	MIC [8, 20]	MIC [9]	MIC [10, 21]	MIC [11, 22]	CC10 [12]	MIC [13]	Activity [16]	further results
CC(C)(O/N=C(\C(=O)N[C@@H]1C(=O)N2C(C(=O)[O-])=C(C[n+]3ccccc3)CS[C@H]12)c1csc(N)n1)C(=O)O [CEFTAZIDIME]	16 µg/mL (≈ 29.3 µM)	2 µg/mL (≈ 3.66 µM)	32 µg/mL (≈ 58.5 µM)	32 µg/mL (≈ 58.5 µM)	8 µg/mL (≈ 14.6 µM)	32 µg/mL (≈ 58.5 µM)	32 µg/mL (≈ 58.5 µM)	256 µg/mL (≈ 468 µM)	256 µg/mL (≈ 468 µM)	64 µg/mL (≈ 117 µM)	128 µg/mL (≈ 234 µM)	> 256 µg/mL	2 µg/mL (≈ 3.66 µM)	–	–
O=C(O)c1cn(C2CC2)c2cc(N3CCNCC3)c(F)cc2c1=O [CIPROFLOXACIN]	4 µg/mL (≈ 12.1 µM)	4 µg/mL (≈ 12.1 µM)	–	–	16 µg/mL (≈ 48.3 µM)	–	16 µg/mL (≈ 48.3 µM)	–	–	–	–	–	–	–	–
CC[C@H](C)[C@H](NC(=O)CN)C(=O)NCC(=O)N[C@@H](C)C(=O)N[C@H](C(=O)N[C@@H](CC(C)C)C(=O)N[C@@H](CCCCN)C(=O)N[C@H](C(=O)N[C@@H](CC(C)C)C(=O)N[C@H](C(=O)N[C@H](C(=O)NCC(=O)N[C@@H](CC(C)C)C(=O)N1CCC[C@H]1C(=O)N[C@@H](C)C(=O)N[C@@H](CC(C)C)C(=O)N[C@H](C(=O)N[C@@H](CO)C(=O)N[C@@H](Cc1c[nH]c2ccccc12)C(=O)N[C@H](C(=O)N[C@@H](CCCCN)C(=O)N[C@@H](CCCNC(=N)N)C(=O)N[C@@H](CCCCN)C(=O)N[C@@H](CCCNC(=N)N)C(=O)N[C@@H](CCC(N)=O)C(=O)N[C@@H](CCC(N)=O)C(N)=O)[C@@H](C)CC)[C@@H](C)CC)[C@@H](C)O)[C@@H](C)O)C(C)C)C(C)C [MELITTIN]	–	–	–	–	–	–	–	–	–	–	–	0.5 µg/mL (≈ 0.176 µM)	–	–	Drug uptake [14]: Active; Activity [15]: Dose-dependent effect
GENTAMICIN [listing 1 of 2 here]	–	–	–	–	–	–	–	–	–	–	–	> 256 µg/mL	–	–	–
GENTAMICIN [listing 2 of 2 here]	–	–	–	–	–	–	–	–	–	–	–	–	–	–	MIC [1]: 1 µg/mL; MIC [2]: 2 µg/mL; MIC [3]: 16 µg/mL; MIC [4]: 32 µg/mL; MIC [5]: 8 µg/mL; MIC [6]: 32 µg/mL; MIC [8]: 8 µg/mL; MIC [10]: 4 µg/mL; MIC [11]: 2 µg/mL
H-ARRARRRWRRRARRA-NH2	64 µg/mL	128 µg/mL	256 µg/mL	256 µg/mL	256 µg/mL	256 µg/mL	256 µg/mL	256 µg/mL	256 µg/mL	32 µg/mL	256 µg/mL	> 256 µg/mL	64 µg/mL	Dose-dependent effect	–
H-FRRFRRRWRRRFRRF-NH2	16 µg/mL	8 µg/mL	256 µg/mL	256 µg/mL	32 µg/mL	256 µg/mL	256 µg/mL	16 µg/mL	256 µg/mL	8 µg/mL	64 µg/mL	256 µg/mL	8 µg/mL	Dose-dependent effect	–
H-LRRLRRRLRRLRRRWRRRLRRLRRRLRRL-OH	16 µg/mL	8 µg/mL	4 µg/mL	8 µg/mL	4 µg/mL	8 µg/mL	16 µg/mL	8 µg/mL	8 µg/mL	8 µg/mL	16 µg/mL	128 µg/mL	8 µg/mL	Dose-dependent effect	–
H-LRRLRRRWLRRLRRR-NH2	64 µg/mL	32 µg/mL	256 µg/mL	64 µg/mL	32 µg/mL	128 µg/mL	256 µg/mL	64 µg/mL	128 µg/mL	32 µg/mL	64 µg/mL	> 256 µg/mL	> 128 µg/mL	Dose-dependent effect	Activity [17]: Dose-dependent effect; Activity [18]: 57%
H-LRRLRRRWRRRLRRL-NH2	16 µg/mL	16 µg/mL	32 µg/mL	16 µg/mL	16 µg/mL	32 µg/mL	32 µg/mL	16 µg/mL	32 µg/mL	8 µg/mL	32 µg/mL	256 µg/mL	16 µg/mL	Dose-dependent effect	Activity [17]: Dose-dependent effect; Activity [18]: 93%
H-WRRWRRRWRRRWRRW-NH2	16 µg/mL	4 µg/mL	256 µg/mL	256 µg/mL	16 µg/mL	256 µg/mL	256 µg/mL	8 µg/mL	256 µg/mL	32 µg/mL	32 µg/mL	128 µg/mL	32 µg/mL	Dose-dependent effect	–
